The test in a line: viability loss of SR-BI expressing CHO cells – cell-based, 24 h, ATP luminescence, dry powder, set 6, cytotoxicity control for SR-BI HDL uptake inhibitor project, dose response (AID 623895). The note with it: ldlA[mSR-BI] CHO cells viability, ATP luminescence, 24 h; at 35 µM (top of the series). The gist of the method:
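Material: ldlA[mSR-BI] cells; Input: 4,000 cells per well; Measured by: cell Titer Glo luminescence reporting cellular ATP; Schedule: 24 h at 37 °C, read after 10 min; Dosing: Eight-point compound dose series.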

Activity change, negative = cytotoxicity data for 53 molecules are collected here from PubChem BioAssay AID623895 (Broad Institute, 2012).

Calls of active or inactive are those of the source.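 The calls were made as follows: active = compounds with an ATP-loss curve whose half-maximal dose stays within twice the top dose, in every run; inconclusive = mixed run calls, weak flat effects or poor fits; inactive = the rest, including opposite-direction effects.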

For `COc1ccc(CN(C)C[C@@H]2Oc3ccc(NC(=O)Cc4cn(C)c5ccccc45)cc3C(=O)N([C@H](C)CO)C[C@H]2C)cc1`, the activity change, negative = cytotoxicity is -17.6% (inactive).

As for `C[C@@H]1CN([C@H](C)CO)C(=O)c2cc(NC(=O)CCN3CCOCC3)ccc2O[C@H]1CN(C)S(=O)(=O)c1ccc(Cl)cc1`, the activity change, negative = cytotoxicity is 19.5% (inactive).

For the molecule `COc1ccc2c(c1)CC(C1(O)C(=O)N(C)c3ccccc31)C2=O` (stereo not drawn), the activity change, negative = cytotoxicity was -9.47% (inactive).

Consider `C[C@@H]1CN([C@H](C)CO)C(=O)c2cc(NC(=O)CCCCCC(=O)Nc3ccccc3N)ccc2O[C@H]1CN(C)S(=O)(=O)c1ccc(Cl)cc1`, for which the activity change, negative = cytotoxicity is -0.144% (inactive).

In the case of `C[C@@H]1CN([C@H](C)CO)C(=O)c2cc(NC(=O)CCC(F)(F)F)ccc2O[C@H]1CN(C)S(=O)(=O)c1ccc(Cl)cc1`, the activity change, negative = cytotoxicity is -19.4% (inactive).

In the case of `C[C@@H]1CN([C@H](C)CO)C(=O)c2cc(NC(=O)C3CCOCC3)ccc2O[C@H]1CN(C)S(=O)(=O)c1ccc(Cl)cc1`, the activity change, negative = cytotoxicity was -5.21% (inactive).

On to `C[C@@H]1CN([C@H](C)CN)C(=O)c2cc(NC(=O)Cc3cn(C)c4ccccc34)ccc2O[C@H]1CN(C)S(=O)(=O)c1ccc(Cl)cc1`, for which the activity change, negative = cytotoxicity is -0.334% (inactive).

Regarding `O=C(C[C@@H]1CC[C@@H](NC(=O)CC2CC2)[C@H](CO)O1)NCc1ccc(Cl)cc1`, the activity change, negative = cytotoxicity is -2.93% (inactive).

Turning to `C[C@@H]1CN([C@H](C)CO)C(=O)c2cc(NC(=O)Cc3cn(C)c4ccccc34)ccc2O[C@H]1CN(C)C(=O)Nc1cccc2ccccc12`, the activity change, negative = cytotoxicity was -4.64% (inactive).

For `Cc1noc(C)c1S(=O)(=O)N(C)C[C@H]1Oc2c(NC(=O)c3nc4ccccc4s3)cccc2C(=O)N([C@H](C)CO)C[C@H]1C`, the activity change, negative = cytotoxicity was -8.36% (inactive).

Turning to `CO[C@H]1CN(C)C(=O)c2ccc(NC(=O)C3CCCC3)cc2OC[C@@H](C)N(C(=O)CC2CC2)C[C@@H]1C`, the activity change, negative = cytotoxicity is -11.9% (inactive).

With `O=C(C[C@H]1CC[C@H](NC(=O)CC2CC2)[C@@H](CO)O1)NCc1ccc(Cl)cc1`, the activity change, negative = cytotoxicity is -5.27% (inactive).

With `C[C@@H]1CN([C@H](C)CO)C(=O)c2cc(NC(=O)Cc3cn(C)c4ccccc34)ccc2O[C@H]1CN(C)Cc1ccccc1`, the activity change, negative = cytotoxicity was -31.2% (inactive).

`COc1ccc(NC(=O)Nc2ccc3c(c2)C(=O)N([C@H](C)CO)C[C@@H](C)[C@H](CN(C)S(=O)(=O)c2ccc(Cl)cc2)O3)cc1`: the activity change, negative = cytotoxicity is -15.6% (inactive).

For the molecule `C[C@@H]1CN([C@H](C)CO)C(=O)c2cc(NC(=O)Cc3cn(C)c4ccccc34)ccc2O[C@H]1CN(C)C`, the activity change, negative = cytotoxicity is 6.87% (inactive).

With `C[C@@H]1CN([C@@H](C)CO)C(=O)Cc2cc(NC(=O)CCCN(C)C)ccc2O[C@H]1CN(C)Cc1ccncc1`, the activity change, negative = cytotoxicity was 0.314% (inactive).

Take `CNC[C@@H]1Oc2ccc(NC(=O)Cc3cn(C)c4ccccc34)cc2C(=O)N([C@H](C)CO)C[C@H]1C`: the activity change, negative = cytotoxicity is 14.8% (inactive).

On to `C[C@@H]1CN([C@H](C)CO)C(=O)c2cc(NC(=O)Cc3cn(C)c4ccccc34)ccc2O[C@H]1CN(C)CC1CCCCC1`, for which the activity change, negative = cytotoxicity is -22.1% (inactive).

Take `C[C@@H]1CN([C@H](C)CO)C(=O)c2cc(NS(=O)(=O)c3ccccc3)ccc2O[C@H]1CN(C)S(=O)(=O)c1ccc(Cl)cc1`: the activity change, negative = cytotoxicity is -8.14% (inactive).

Consider `Cc1ccccc1-c1ccc2c(c1)O[C@H](CN(C)C(=O)Nc1ccc(F)cc1)[C@H](C)CN([C@H](C)CO)S2(=O)=O`, for which the activity change, negative = cytotoxicity was -28.5% (inactive).

On to `COc1ccc(CN(C)C[C@@H]2Oc3ccc(NC(=O)CCCN(C)C)cc3C(=O)N([C@H](C)CO)C[C@H]2C)cc1`, for which the activity change, negative = cytotoxicity is 12.2% (inactive).

Turning to `COc1ccc(NC(=O)N(C)C[C@@H]2Oc3ccc(NC(=O)Cc4cn(C)c5ccccc45)cc3C(=O)N([C@H](C)CO)C[C@H]2C)cc1`, the activity change, negative = cytotoxicity is 13.1% (inactive).

On to `Cc1ccc(OCc2cc(C(=O)N3CCCC(O)C3)no2)cn1` (stereo not drawn), for which the activity change, negative = cytotoxicity was -19.7% (inactive).

On to `O=C(O)CC(C(=O)Nc1cccc(C(F)(F)F)c1)C1CCCO1` (stereo not drawn), for which the activity change, negative = cytotoxicity was -9.62% (inactive).

`C[C@@H]1CN([C@H](C)CO)C(=O)c2cc(NC(=O)Cc3cn(C)c4ccccc34)ccc2O[C@H]1CN(C)S(=O)(=O)c1ccc(F)cc1`: the activity change, negative = cytotoxicity was -29.1% (inactive).

On to `C[C@@H]1CN([C@H](C)CO)C(=O)c2cc(NC(=O)c3ccncc3)ccc2O[C@H]1CN(C)S(=O)(=O)c1ccc(Cl)cc1`, for which the activity change, negative = cytotoxicity is 4.97% (inactive).

For the molecule `C[C@@H]1CN([C@H](C)CO)C(=O)c2cc(N(C)C)ccc2O[C@H]1CN(C)S(=O)(=O)c1ccc(Cl)cc1`, the activity change, negative = cytotoxicity was -23.7% (inactive).

For `C[C@@H]1CN([C@H](C)CO)C(=O)c2cc(NC(=O)Cc3cn(C)c4ccccc34)ccc2O[C@H]1CN(C)C(=O)Nc1ccc2c(c1)OCO2`, the activity change, negative = cytotoxicity is 7.49% (inactive).

`C[C@@H]1CN([C@@H](C)CO)C(=O)Cc2cc(NS(=O)(=O)c3cn(C)cn3)ccc2O[C@@H]1CN(C)Cc1ccc(Cl)c(Cl)c1`: the activity change, negative = cytotoxicity is -6.37% (inactive).

Turning to `CC(=O)Nc1ccc(Cl)c(C(=O)Nc2ccc(N3CCN(C(=O)OC(C)(C)C)CC3)cc2)c1`, the activity change, negative = cytotoxicity was -29.2% (inactive).

Consider `C[C@@H]1CN([C@H](C)CO)C(=O)c2cc(NC(=O)C3CCCCC3)ccc2O[C@H]1CN(C)S(=O)(=O)c1ccc(Cl)cc1`, for which the activity change, negative = cytotoxicity was -30.6% (inactive).

For `C[C@@H]1CN([C@H](C)CO)C(=O)c2cc(NC(=O)Nc3cccc4ccccc34)ccc2O[C@H]1CN(C)S(=O)(=O)c1ccc(Cl)cc1`, the activity change, negative = cytotoxicity was -10.4% (inactive).

For `CNC[C@@H]1OCCCC[C@@H](C)Oc2ccc(NS(=O)(=O)c3ccc(Cl)cc3)cc2C(=O)N([C@H](C)CO)C[C@H]1C`, the activity change, negative = cytotoxicity is -5.46% (inactive).

For the molecule `CO[C@@H]1CN(C)C(=O)c2ccc(NC(=O)C3CC3)cc2OC[C@@H](C)N(Cc2ccncc2)C[C@H]1C`, the activity change, negative = cytotoxicity is -2.35% (inactive).

Take `C[C@H]1CN([C@@H](C)CO)C(=O)c2cc(NC(=O)Cc3cn(C)c4ccccc34)ccc2O[C@H]1CN(C)S(=O)(=O)c1ccc(Cl)cc1`: the activity change, negative = cytotoxicity was -23.6% (inactive).

Take `C[C@H](CO)N1C[C@H](C)[C@H](CN(C)C)Oc2c(NS(C)(=O)=O)cccc2C1=O`: the activity change, negative = cytotoxicity is 4.96% (inactive).

Regarding `C[C@@H]1CN([C@@H](C)CO)C(=O)Cc2cc(NS(C)(=O)=O)ccc2O[C@@H]1CN(C)Cc1ccc(C(F)(F)F)cc1`, the activity change, negative = cytotoxicity was -12.8% (inactive).

On to `C[C@@H]1CN([C@H](C)CO)C(=O)c2cc(NC(=O)Cc3cn(C)c4ccccc34)ccc2O[C@H]1CN(C)C(=O)NC1CCCCC1`, for which the activity change, negative = cytotoxicity is 5.85% (inactive).

With `C[C@@H]1CN([C@H](C)CO)C(=O)c2cc(NC(=O)Cc3cn(C)c4ccccc34)ccc2O[C@H]1CN(C)Cc1ccc2c(c1)OCO2`, the activity change, negative = cytotoxicity was -15% (inactive).

`Cc1noc(C)c1NC(=O)Nc1ccc2c(c1)C(=O)N([C@H](C)CO)C[C@@H](C)[C@H](CN(C)S(=O)(=O)c1ccc(Cl)cc1)O2`: the activity change, negative = cytotoxicity is -7.8% (inactive).

On to `C[C@@H]1CN([C@H](C)CO)C(=O)c2cc(NC(=O)Cc3cn(C)c4ccccc34)ccc2O[C@H]1CN(C)S(=O)(=O)c1ccccc1`, for which the activity change, negative = cytotoxicity was -5.11% (inactive).

On to `C[C@H](CO)N1C[C@H](C)[C@H](CN(C)CC2CCCCC2)Oc2c(NS(=O)(=O)c3cn(C)cn3)cccc2C1=O`, for which the activity change, negative = cytotoxicity is 5.52% (inactive).

For the molecule `C[C@@H]1CN([C@H](C)CO)C(=O)c2cc(NS(C)(=O)=O)ccc2O[C@H]1CN(C)S(=O)(=O)c1ccc(Cl)cc1`, the activity change, negative = cytotoxicity is -14.8% (inactive).

For `C[C@@H]1CN([C@H](C)CO)C(=O)c2cc(NC(=O)Cc3cn(C)c4ccccc34)ccc2O[C@H]1CN(C)C(=O)Nc1ccc(F)cc1`, the activity change, negative = cytotoxicity was -16.3% (inactive).

For the molecule `C[C@@H]1CN([C@H](C)CO)C(=O)c2cc(NC(=O)Nc3ccc(C(F)(F)F)cc3)ccc2O[C@H]1CN(C)S(=O)(=O)c1ccc(Cl)cc1`, the activity change, negative = cytotoxicity is -31.8% (inactive).

With `C[C@@H]1CN([C@H](C)CO)C(=O)c2cc(NS(=O)(=O)c3cn(C)cn3)ccc2O[C@H]1CN(C)S(=O)(=O)c1ccc(Cl)cc1`, the activity change, negative = cytotoxicity is 1.24% (inactive).

`C[C@@H]1CN([C@H](C)CO)C(=O)c2cc(NC(=O)Nc3ccc(F)cc3)ccc2O[C@H]1CN(C)S(=O)(=O)c1ccc(Cl)cc1`: the activity change, negative = cytotoxicity was -20.6% (inactive).

Take `C[C@@H]1CN([C@H](C)CO)C(=O)c2cc(NC(=O)Cn3cnnn3)ccc2O[C@H]1CN(C)S(=O)(=O)c1ccc(Cl)cc1`: the activity change, negative = cytotoxicity is 10.5% (inactive).

Consider `C[C@H](CO)N1C[C@H](C)[C@@H](CN(C)S(=O)(=O)c2ccc(Cl)cc2)Oc2ccc(NC(=O)Cc3cn(C)c4ccccc34)cc2C1=O`, for which the activity change, negative = cytotoxicity is -25.3% (inactive).

For `C[C@@H]1CN([C@H](C)CO)C(=O)c2cc(NC(=O)C3CCCCC3)ccc2O[C@H]1CN(C)C(=O)c1ccc(Cl)cc1`, the activity change, negative = cytotoxicity was -24.6% (inactive).

`C[C@@H]1CN([C@H](C)CO)C(=O)c2cc(NC(=O)Cc3cn(C)c4ccccc34)ccc2O[C@H]1CN(C)S(=O)(=O)c1cccs1`: the activity change, negative = cytotoxicity is -7.16% (inactive).

In the case of `COc1cc(OC)cc(C(=O)Nc2nc(-c3ccc4c(c3)CCN4C(=O)CN3CCOCC3)cs2)c1`, the activity change, negative = cytotoxicity is 3.74% (inactive).

Regarding `C[C@@H]1CN([C@H](C)CO)C(=O)c2cc(NC(=O)Nc3ccccc3)ccc2O[C@H]1CN(C)S(=O)(=O)c1ccc(Cl)cc1`, the activity change, negative = cytotoxicity is -34.8% (inactive).
